Assay outcomes deposited in PubChem BioAssay by Sanford-Burnham Center for Chemical Genomics.
FLuc inhib CS: inhibits firefly luciferase, flagging false hits in luciferase inhibition screens; ATPLite firefly luciferase biochemical luminescence, 10 min; inhibition, % at 10 µM; 200,000 tested, 1.5% active; AID 1006;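 active = inhibition above about 50% when tested at 10 µM, limit read from the data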
Target sequence (P08659 whole entry, looked up): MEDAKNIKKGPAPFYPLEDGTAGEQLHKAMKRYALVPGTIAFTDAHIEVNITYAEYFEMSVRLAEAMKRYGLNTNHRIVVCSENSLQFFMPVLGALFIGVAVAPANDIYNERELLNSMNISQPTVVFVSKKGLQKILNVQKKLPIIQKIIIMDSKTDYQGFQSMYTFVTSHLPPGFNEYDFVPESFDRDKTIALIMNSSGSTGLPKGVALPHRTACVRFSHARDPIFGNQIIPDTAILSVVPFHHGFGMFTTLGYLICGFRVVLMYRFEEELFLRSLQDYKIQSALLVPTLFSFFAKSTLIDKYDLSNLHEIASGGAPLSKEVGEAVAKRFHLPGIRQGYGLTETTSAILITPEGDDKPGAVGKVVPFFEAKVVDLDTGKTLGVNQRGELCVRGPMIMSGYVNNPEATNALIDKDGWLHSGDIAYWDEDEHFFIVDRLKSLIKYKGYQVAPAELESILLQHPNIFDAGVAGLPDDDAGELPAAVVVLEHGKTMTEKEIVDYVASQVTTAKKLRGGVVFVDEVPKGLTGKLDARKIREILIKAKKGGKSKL
FLuc stim CS: affects firefly luciferase, flagging false hits in luciferase stimulation screens; AID 1027; activation factor at 10 µM; 200,000 tested, under 10 active; ATPlite luciferase biochemical, luminescence, 10 min; 0 = ATP-free wells, 1 = DMSO control;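 active = luciferase activation factor, scaled between plate controls, of at least 2 with compound at 10 µM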
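System: cell-free luciferase reagent; medium: PBS as buffer for the ATP substrate; doses: test compounds dosed from 2 mM stocks in 100% DMSO; incubation: 10 min, room temperature; measured by: luminescence from luciferase reaction; read-out: luciferase activation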
G6PDH CS: L. mesenteroides G6PDH inhibition counter-screen. AID 1020. inhibition, % at 5 µM. Purified L. mesenteroides G6PDH, diaphorase/resazurin coupled fluorescence, 45 min. 200,000 tested, 0.12% active; in the data active = inhibition above about 50%
Diaph inh CS: counter-screen for diaphorase-based assays: diaphorase inhibitors and chemical oxidizers. diaphorase resazurin-to-resorufin fluorescence, NADH, 16 min; bacterial (C. kluyveri) enzyme, not human. inhibition, % at 20 µM. AID 1217. 190,000 tested, 0.69% active;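 active = primary screen inhibition at 20 µM above a set limit, cut at about 50% in these data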
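Detection: fluorescence of resorufin formed from resazurin, Ex 544/Em 590 nm; test system: Clostridium kluyveri diaphorase enzyme; amount: 0.14 U/mL diaphorase, enzyme working solution; times: 16-min room-temperature incubation before reading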
Diaphorase act: diaphorase activation or chemical reduction counter-screen; AID 1229; activation factor at 20 µM; Diaphorase/resazurin coupled assay, resorufin fluorescence, 16 min; active compounds read high; 1 = vehicle wells, 0 = NADH-free wells; 190,000 tested, 0.005% active;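 active = diaphorase activity raised at least twofold by the compound at 20 µM; inactive = activation factor below 2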
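Assay system: Purified diaphorase enzyme from Clostridium kluyveri | Amount: Enzyme 0.07 U/mL final | Dosing: Compound 20 µM once, DMSO 1% | Timing: 16 min reaction at room temperature | Detection: Fluorescence, excitation 544 nm and emission 590 nm | Evaluation: Higher resorufin formation from activation or reduction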
Each line names hits and unclear results; the compound was inactive in the other large screens. Hits are enriched below; roughly 2.3% of the tested compounds scored in any of these assays.

Cn1c(=O)c2c(ncn2CC(=O)OCC(=O)NCc2ccccc2Cl)n(C)c1=O	none
CCN1CCN(Cc2ccc(NC(=O)Nc3ccc(OC)cc3)cc2)CC1	none
Brc1cc2c(cc1/C=N/Nc1nc(N3CCOCC3)nc(N3CCOCC3)n1)OCO2	none
COc1ccc(N(CCCN2C(=O)c3cccc4cccc(c34)C2=O)C(=O)c2ccncc2)cc1	none
COc1ccc(OC)c(NC(=O)CSc2ccc3nnc(-c4cccnc4)n3n2)c1	none
Cc1oc2c(c1C(=O)N1CCC(C)CC1)C(=O)c1ccccc1C2=O	G6PDH CS 56
COc1cc(OC)cc(C(=O)NCc2cc(C)nc3ccccc23)c1	Diaph inh CS 75.6
COc1ccc2nc(NC(=O)Nc3ccccc3)sc2c1	FLuc inhib CS 70
CCN1CCN(Cc2ccc(NC(=O)Nc3cccs3)cc2)CC1	FLuc inhib CS 73.6
O=C(O)Cc1ccc2sc(-c3ccccc3)nc2c1	none
COc1ccc(/C=N/Nc2cc(OC)ncn2)cc1	FLuc inhib CS 83
Cc1oc(-c2nc3ccccc3n2C)cc1C(=O)c1ccccc1	FLuc inhib CS 90.0
Cc1cc(C)nc(NC(=O)Nc2ccc3c(c2)OCO3)c1	none
O=C(CSCSCC(=O)Nc1ccc2c(c1)OCO2)Nc1ccc2c(c1)OCO2	none
O=C(CS(=O)(=O)c1ccccc1)c1ccc2c(c1)OCCO2	FLuc inhib CS 58.0
COC(=O)N/N=C/c1cc(C)n(-c2ccccc2)c1C	FLuc inhib CS 52.3
CCOC(=O)C=Nc1c(N)n(C)c(=O)n(C)c1=O	none
COc1ccc(-c2nnc(SCc3csc(N)n3)n2C)cc1	none
C(=C\c1nc2ccccc2[nH]1)/c1ccccc1	FLuc inhib CS 94
O=C(CCS(=O)(=O)c1ccccc1)Nc1nc(-c2cccs2)cs1	G6PDH CS 50
O=C1N/C(=N\N=C\c2cccnc2)SC1Cc1ccc(SC(F)F)cc1 (configuration not stated)	none
Cc1ccc(NC(=O)c2c(Cl)nc3ccccn23)cc1	none
COc1cc(SC)ccc1C(=O)Nc1ccc2c(c1)OCO2	FLuc inhib CS 72
O=c1c(Cc2ccc(F)cc2)c(O)ccn1CCCn1ccnc1	none
CCOc1ccc(S(=O)(=O)NCCC(=O)OCC(=O)N2CC(=O)Nc3ccccc32)cc1	none
COCCNc1c(-c2cc3ccc(C)c(C)c3[nH]c2=O)nc2ccccn12	FLuc inhib CS 70
CCSc1nnc(NS(=O)(=O)c2ccc(OC)cc2)s1	none
O=C(/C=C/c1ccco1)Nc1ccc(-c2nc3ccccc3[nH]2)cc1	none
COc1cc(SC)ccc1C(=O)Nc1ccc(C)cc1C	none
Cc1cccc(NC(=S)N2CCN(c3cc(C)ccc3C)CC2)c1	none
COc1ccc(/C=N/Nc2cc(C)nc(N)n2)cc1	none
Cn1c(NNC(=O)C(c2ccccc2)c2ccccc2)cc(=O)n(C)c1=O	none
O=S(=O)(c1cccc(-c2nc3n(n2)Cc2ccccc2-3)c1)N1CCCC1	none
Oc1ccc(CNc2ccccc2F)c2cccnc12	Diaph inh CS 89
COc1ccccc1-c1nnc(Sc2nc([N+](=O)[O-])nn2C)o1	none
Cc1ccc(NC(=O)c2ccc3nc[nH]c3c2)c(O)c1	FLuc inhib CS 50.2
C=CCn1c(C)cc(C(=O)COc2ncnc3sccc23)c1C	FLuc inhib CS 58
CN(C)C(=O)c1ccc(NC(=O)c2ccccc2Sc2ccccc2C#N)cc1	none
Cc1cc(C)c(C(=O)C2OC(=O)C(C)(C)C(=O)C2(C)C)c(C)c1 (configuration not stated)	none
COc1cc(SC)ccc1C(=O)Nc1ccon1	none
O=C(CSc1nnc(NC(=O)c2ccco2)s1)Nc1ccccc1F	none
COc1ccc(-c2nnc(N)s2)cc1	none
CC(C)(C)NC(=O)CSc1nnc(NC(=O)c2ccccc2Cl)s1	none
O=C(O)c1ccc(Cl)c2c1C1C=CCC1C(c1ccccn1)N2 (configuration not stated)	Diaph inh CS 55.7
COc1ccc(NC(=O)c2c(C(F)(F)F)nn(C)c2SCc2ccccc2Cl)cc1	none
N/C(=N\OC(=O)CCC1CCCC1)c1ccc([N+](=O)[O-])cc1	none
COc1ccc(CC(=O)OCc2nnc(-c3ccccc3)o2)cc1	none
COc1ccc(C)cc1NC(=O)NCc1ccccc1F	FLuc inhib CS 68
O=C(COc1ccccc1)Nc1nc(-c2cccs2)cs1	none
O=C(Nc1ccc(NC(=O)C2CC2)nc1)c1ccccn1	FLuc inhib CS 62.1
C/C(=N\NC(=S)NCc1ccccc1)c1ccc(C)o1	none
CCN(CC)c1ccc(/C=N/O)cc1	none
N#Cc1c(-c2ccccc2)[nH]c(=S)[nH]c1=O	Diaph inh CS 50.8
CC1=NN(c2ccc(Cl)c(C(=O)O)c2)C(=O)/C1=C\c1ccc(-c2ccc(C(=O)O)cc2)o1	none
CCOC(=O)/C(C#N)=C\c1cc(C)n(-c2ccccc2)c1C	FLuc inhib CS 75.8
O=C(/C=C/c1ccccc1)Nc1cccc(C(=O)O)c1	FLuc inhib CS 91.5
Cc1ccc(Sc2oc(/C=N/n3cnnc3)cc2Br)cc1	none
O=C(N/N=C/C(Cl)=C/c1ccccc1)c1ccco1	FLuc inhib CS 64.3
COc1ccc(C(=O)N/N=C/c2cccc3cccnc23)cc1	FLuc inhib CS 59
CCOC(=O)c1ccc(N/C=C/C(=O)c2ccccc2)cc1	none
O=C(/C=C/c1ccccc1)Nc1ccc2c(c1)OCCO2	FLuc inhib CS 94.0 (no result: Diaph inh CS, Diaphorase act)
CC(/C=N/NC(=O)c1cccnc1)=C\c1ccccc1	FLuc inhib CS 64.8
C/C(=N\NC(=O)c1cc(-c2ccco2)nc2ccccc12)c1cccnc1	FLuc inhib CS 53
COc1ccc(NC(=O)Nc2cccs2)cc1Cl	FLuc inhib CS 57.9
COc1ccc(Cn2c(/C=C/c3ccccc3)nc3ccccc32)cc1	FLuc inhib CS 50
Cc1ccc(Nc2nc(CSc3nnc(-c4ccc(F)cc4)n3C)cs2)cc1	FLuc inhib CS 84
CC(=O)C1=C(C)NC(SCC(=O)c2ccccc2)=C(C#N)C1CC(C)C (configuration not stated)	none
O=C(N/N=C/c1ccccn1)c1ccc(Br)cc1	FLuc inhib CS 82
CCOC(=O)/C(C#N)=C/c1cc(C)n(-c2ccc(C)cc2)c1C	none
CCOC(=O)C1CCN(S(=O)(=O)Cc2ccc(Cl)cc2)CC1	none
CCC1(C)Cc2sc3c(=O)[nH]c(=S)[nH]c3c2CO1 (configuration not stated)	Diaph inh CS 84
CN(CCO)C(=O)CCC(=O)Nc1ccc(S(N)(=O)=O)cc1	none
Cc1ccc(C(=O)C(C)OC(=O)c2ccccc2[N+](=O)[O-])cc1 (configuration not stated)	FLuc inhib CS 65
Cc1ccc(-n2nnc(-c3cccnc3Cl)n2)cc1	FLuc inhib CS 72.3
